Converted amounts (≈) assume the structure as drawn.
System: Trichophyton mentagrophytes
Assay: Antifungal activity against Trichophyton mentagrophytes ATCC 9533
Format: functional
Procedure, shortened: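 Microbial assay against Trichophyton mentagrophytes ATCC 9533. Compounds were tested at concentrations from 10 μg/mL to 10 ng/mL.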

| Structure (SMILES) | MIC |
| --- | --- |
| CC[C@H]1/C=C/C=C/CC[C@@H](O)[C@@H](C)[C@@H](O)C[C@@H](OC)C[C@@H](O)[C@H](C)[C@H](O)[C@@H](C)/C=C/C(=O)O[C@H]2C[C@@]3(CC[C@H](C)[C@H](C[C@@H](C)O)O3)O[C@@H](CC1)[C@H]2CCC(C)O (stereo not given in full) | 3 µg/mL (≈ 3.77 µM) |
| CC[C@@H](O)C[C@@H]1O[C@@]2(CC[C@@H]1C)C[C@@H]1OC(=O)/C=C/[C@H](C)[C@@H](O)[C@@H](C)[C@H](O)C[C@H](OC)C[C@H](O)[C@H](C)[C@H](O)CC/C=C/C=C/[C@H](CC)CC[C@H](O2)[C@H]1CCC(C)O (stereo not given in full) | 1 µg/mL (≈ 1.24 µM) |
| CC[C@H]1/C=C/C=C/CC[C@@H](O)[C@@H](C)[C@@H](O)C[C@@H](OC)C[C@@H](O)[C@H](C)[C@H](O)[C@@H](C)/C=C/C(=O)O[C@H]2C[C@@]3(CC[C@H](C)[C@H](C[C@@H](C)O)O3)O[C@@H](CC1)[C@H]2CC | 1 µg/mL (≈ 1.33 µM) |
| CCC[C@H]1[C@@H]2C[C@@]3(CC[C@H](C)[C@H](C[C@@H](C)O)O3)O[C@H]1CC[C@@H](CC)/C=C/C=C/CC[C@@H](O)[C@@H](C)[C@@H](O)C[C@@H](OC)C[C@@H](O)[C@H](C)[C@H](O)[C@@H](C)/C=C/C(=O)O2 | 3 µg/mL (≈ 3.92 µM) |
| CCCC[C@H]1[C@@H]2C[C@@]3(CC[C@H](C)[C@H](C[C@@H](C)O)O3)O[C@H]1CC[C@@H](CC)/C=C/C=C/CC[C@@H](O)[C@@H](C)[C@@H](O)C[C@@H](OC)C[C@@H](O)[C@H](C)[C@H](O)[C@@H](C)/C=C/C(=O)O2 | 3 µg/mL (≈ 3.85 µM) |
| CCCCC[C@H]1[C@@H]2C[C@@]3(CC[C@H](C)[C@H](C[C@@H](C)O)O3)O[C@H]1CC[C@@H](CC)/C=C/C=C/CC[C@@H](O)[C@@H](C)[C@@H](O)C[C@@H](OC)C[C@@H](O)[C@H](C)[C@H](O)[C@@H](C)/C=C/C(=O)O2 | 3 µg/mL (≈ 3.78 µM) |
| CC[C@@H]1/C=C/C=C/C[C@H](C)[C@H](O)[C@](C)(O)C(=O)[C@H](C)[C@@H](O)[C@H](C)C(=O)[C@H](C)[C@@H](O)[C@H](C)/C=C/C(=O)O[C@H]2[C@@H](C)[C@@H](CC1)O[C@@]1(CC[C@@H](C)[C@@H](C[C@H](C)O)O1)[C@@H]2C [OLIGOMYCIN A] | 10 µg/mL (≈ 12.6 µM) |

Next, values leading:

| MIC | Structure (SMILES) |
| --- | --- |
| 1 µg/mL (≈ 1.26 µM) | CC[C@@H](O)C[C@@H]1O[C@@]2(CC[C@@H]1C)C[C@@H]1OC(=O)/C=C/[C@H](C)[C@@H](O)[C@@H](C)[C@H](O)C[C@H](OC)C[C@H](O)[C@H](C)[C@H](O)CC/C=C/C=C/[C@H](CC)CC[C@H](O2)[C@H]1CCCO |
| 3 µg/mL (≈ 3.85 µM) | CCC[C@H]1[C@@H]2C[C@@]3(CC[C@H](C)[C@H](C[C@H](O)CC)O3)O[C@H]1CC[C@@H](CC)/C=C/C=C/CC[C@@H](O)[C@@H](C)[C@@H](O)C[C@@H](OC)C[C@@H](O)[C@H](C)[C@H](O)[C@@H](C)/C=C/C(=O)O2 |
| 3 µg/mL (≈ 3.84 µM) | CC[C@H]1/C=C/C=C/CC[C@@H](O)[C@@H](C)[C@@H](O)C[C@@H](OC)C[C@@H](O)[C@H](C)[C@H](O)[C@@H](C)/C=C/C(=O)O[C@H]2C[C@@]3(CC[C@H](C)[C@H](C[C@@H](C)O)O3)O[C@@H](CC1)[C@H]2CCCO [NEOMACLAFUNGIN A] |

Reference: ChEMBL document CHEMBL2163187, “Neomaclafungins A-I: oligomycin-class macrolides from a marine-derived actinomycete” (2012)
